Yeast life ext = extends the lifespan of yeast; S. cerevisiae growth with nicotinamide, OD615; deaD strain in restrictive glucose medium; inhibition of the nicotinamide effect, % at 10 µM; 0.68% of 130,000 active;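 active = inhibition above a set limit, placed 3 SD over the median of all compounds, cut at about 26% in these data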;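 also: 0% = nicotinamide-treated wells and 100% = cells grown without nicotinamide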
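Test system: DeaD-strain S. cerevisiae / Buffer or medium: restrictive glucose medium / Also added: nicotinamide 1.5 mM / Doses: one concentration, 10 µM, DMSO 0.25% / Schedule: 48 h at 30 °C / Signal: OD615 measurement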
RAM inhibit = inhibitors of the yeast RAM network; S. cerevisiae dse1pr::URA3 reporter, 5-FOA growth OD615, 2 d; analog-sensitive cbk1-as2 kinase mutant strain; inhibition, % at 50 µM; 1.8% of 190,000 active; AID 868;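 active = inhibition above a set limit, 3 SD over mean compound inhibition, cut at about 8.4% in these data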;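 also: 0% = DMSO-only wells with no growth and 100% = 10 µM 1-NA-PP1 full growth; inhibition rescues growth on 5-FOA so higher OD means more RAM inhibition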
WT yeast gro inh = growth inhibition of WT yeast, mitochondrial fusion screen | inhibition, % at 10 µM | 2.1% of 190,000 active | mitochondrial fusion phenotypic screen, WT strain | AID 1362; in the data active = inhibition above about 58%; tested in S. cerevisiae
Cl transport mod = KCC2 (human) Cl- transport modulation | Q9H2X9 | KCC2 cells, thallium flux FluoZin-2 fluorescence | B-score of Tl+ flux slope (higher = more flux/activation; lower = inhibition) at 10 µM | 2.2% of 190,000 active | AID 1456;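 active = thallium flux slope and its plate-corrected score both differing from the plate sample mean at a set confidence after two filtering rounds, in either direction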;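 also: slope of fluorescence scaled to starting intensity during 10 to 20 s after thallium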
Target sequence (Q9H2X9 whole entry, looked up): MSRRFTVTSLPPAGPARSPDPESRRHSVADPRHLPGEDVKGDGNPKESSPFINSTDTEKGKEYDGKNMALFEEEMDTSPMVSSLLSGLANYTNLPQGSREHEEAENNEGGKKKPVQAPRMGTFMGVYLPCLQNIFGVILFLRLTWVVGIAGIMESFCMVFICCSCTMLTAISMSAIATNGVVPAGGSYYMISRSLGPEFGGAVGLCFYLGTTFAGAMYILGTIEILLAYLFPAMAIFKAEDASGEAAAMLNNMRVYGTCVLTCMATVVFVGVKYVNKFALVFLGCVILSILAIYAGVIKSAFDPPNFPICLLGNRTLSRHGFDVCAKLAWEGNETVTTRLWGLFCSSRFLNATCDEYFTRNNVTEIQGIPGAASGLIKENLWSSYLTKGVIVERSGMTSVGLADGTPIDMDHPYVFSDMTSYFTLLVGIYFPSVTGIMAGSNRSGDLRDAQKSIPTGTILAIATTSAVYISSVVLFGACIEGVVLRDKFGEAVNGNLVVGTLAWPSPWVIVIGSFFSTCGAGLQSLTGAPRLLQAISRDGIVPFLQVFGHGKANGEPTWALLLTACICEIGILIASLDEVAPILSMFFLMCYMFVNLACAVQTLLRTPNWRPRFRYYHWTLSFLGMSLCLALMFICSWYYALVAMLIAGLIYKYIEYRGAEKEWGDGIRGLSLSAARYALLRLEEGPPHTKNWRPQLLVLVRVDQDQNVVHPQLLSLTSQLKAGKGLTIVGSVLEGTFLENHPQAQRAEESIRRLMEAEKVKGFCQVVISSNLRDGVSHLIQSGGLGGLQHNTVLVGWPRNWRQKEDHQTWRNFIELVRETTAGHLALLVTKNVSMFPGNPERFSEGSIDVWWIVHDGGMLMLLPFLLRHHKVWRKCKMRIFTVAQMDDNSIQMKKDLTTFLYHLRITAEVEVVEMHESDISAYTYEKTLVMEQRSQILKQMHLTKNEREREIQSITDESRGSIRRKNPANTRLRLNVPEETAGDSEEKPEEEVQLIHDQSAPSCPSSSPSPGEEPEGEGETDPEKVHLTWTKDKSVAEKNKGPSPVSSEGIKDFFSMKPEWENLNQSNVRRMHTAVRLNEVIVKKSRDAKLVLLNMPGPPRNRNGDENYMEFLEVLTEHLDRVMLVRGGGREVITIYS
BB579 growth dn = chemicals that inhibit yeast BB579 growth in restrictive medium (lifespan-shortening candidates); AID 804; inhibition, % at 10 µM; S. cerevisiae BB579 growth, OD615, 48 h; 0.51% of 140,000 active;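 active = inhibition above a set limit, 3 SD over the mean compound inhibition, cut at about 44% in these data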
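test system = yeast BB579 (DeaD) | buffer or medium = restrictive CSMM-D medium | doses = single compound dose of 10 µM, 0.25% DMSO final | times = 4 h preincubation and 48 h exposure at 30 °C | technique = culture absorbance at 615 nm | benchmarks = amphotericin B 10 µg/mL, positive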
KCC2 sec1 = KCC2 (human) modulation, secondary assay. shares compounds with Cl transport mod. normalised thallium flux (F/F0 slope) at 10 µM. 15% of 3,700 active. HEK293-KCC2, thallium flux, FluoZin2 fluorescence; hits give high values;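 active = thallium flux slope above the same plate's solvent-only control mean plus 3 SD; inconclusive = the two replicate wells disagree; inactive = no significant difference from solvent-only control wells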
KCC2 bumet counter = thallium flux persisting under bumetanide in KCC2 cells, counter-screen secondary assay; shares compounds with Cl transport mod; HEK293-KCC2 + bumetanide/ouabain, thallium flux FluoZin2; hits give high values; normalized thallium flux at 10 µM; 49% of 3,700 active;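 active = thallium entry rate above the same plate's blocked-transporter control wells by more than 3 SD; inconclusive = the two repeat wells disagree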;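 also: raw slope of fluorescence over initial fluorescence between 10 and 20 s after thallium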
KCC2 sec2 = confirmation of human KCC2 transport modulators; shares compounds with Cl transport mod; HEK293-KCC2, thallium flux FluoZin2 fluorescence; actives lie on both sides; F/F0 rise rate, 10–20 s post-thallium; normalized thallium flux at 10 µM; 23% of 3,700 active; AID 1715;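 active = thallium flux slope more than 3 SD above or below the plate's solvent-only control mean, mostly below; inconclusive = the two repeat wells disagreed; inactive = no significant shift from solvent-only controls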;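 also: raw slope with 0.1% DMSO as baseline and bumetanide as block control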
HEK293 Tl flux = parental HEK flux effect, counter-screen; HEK293 parental cells, thallium flux FluoZin2, ouabain; baseline-ratio fluorescence slope, 10–20 s after thallium; thallium flux rate (normalised fluorescence) at 10 µM; shares compounds with Cl transport mod; 46% of 3,700 active;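 active = thallium flux rate significantly above the same plate's solvent-only control wells, beyond their mean plus 3 SD; inconclusive = the two replicate wells gave conflicting results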
KCC2 ouabain = KCC2 (human) modulation, ouabain retest. shares compounds with Cl transport mod. HEK293-KCC2, thallium flux FluoZin2 fluorescence; bidirectional: low = inhibitor, high = activator. raw Tl+ flux slope (below DMSO = inhibition, above = activation) at 10 µM. 48% of 3,700 active;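 active = thallium flux slope beyond 3 SD from same-plate DMSO control mean in most replicates, usually higher, sometimes lower; inconclusive = repeat tests gave conflicting results; inactive = no significant difference from controls in most replicates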;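 also: slope of initial-normalized fluorescence between seconds 10 and 20 after thallium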
HEK293 Tl flux2 = counter-screen for KCC2 modulators: effect in parental HEK293 cells. shares compounds with Cl transport mod. thallium flux FluoZin-2 fluorescence slope. thallium flux slope at 10 µM. 33% of 3,700 active;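 active = thallium flux slope above the same plate's solvent-control mean plus 3 SD in both duplicate wells; inconclusive = duplicate wells that disagreed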;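 also: run without ouabain in cells lacking the KCC2 cotransporter; slope of fluorescence scaled to its starting value between 10 and 20 s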
* marks the source's active call; other numbers are inactive results; ? = inconclusive; . = not tested or not shown. Sampled rows, rich in hits. Any-hit rate of the full collection: about 5.5%.

SMILES	Yeast life ext	RAM inhibit	WT yeast gro inh	Cl transport mod	BB579 growth dn	KCC2 sec1	KCC2 bumet counter	KCC2 sec2	HEK293 Tl flux	KCC2 ouabain	HEK293 Tl flux2
O=C1C2CC=CCC2C(=O)N1c1ccc(N2CCN(c3ccccn3)CC2)c([N+](=O)[O-])c1 (stereo not drawn)	.	3	-6	1.1	.	.	.	.	.	.	.
CCC(C)NC(=O)C1CN(S(=O)(=O)c2ccccc2)CCN1S(=O)(=O)c1ccccc1 (stereo not drawn)	-13	2	3	-0.24	27	.	.	.	.	.	.
S=c1nc[nH]c2c1sc1nc(N3CCOCC3)c3c(c12)CCCC3	.	5	48	67*	.	0.0094*	0.089*	0.069*	0.082*	0.074*	0.062*
CCOc1ccc(NC(=S)NC(C)c2cccs2)cc1 (stereo not drawn)	-6	0	32	0.87	2	.	.	.	.	.	.
CC(C)n1nnnc1-c1cc(Cl)cc(Cl)c1	-4	0	-3	3.4*	-15	0.017	0.0053	0.03	0.0074	0.017	0.01
CCCC1=NN2C(=N)/C(=C\c3cc(C)n(-c4cc(C)cc(C)c4)c3C)C(=O)N=C2S1	-1	6	14	12*	-22	0.01	0.015*	0.034	?	0.025*	0.013
CC(=O)NC1(C(F)(F)F)C(=O)Nc2c1c(=O)[nH]c(=O)n2Cc1ccco1 (stereo not drawn)	6	1	-11	0.023	-27	.	.	.	.	.	.
C=CCn1c(O)c(N=NC(=S)Nc2cccc(OC)c2)c2ccccc21	-2	6	-1	71*	-20	0.02*	0.11*	0.031	0.041*	0.052*	0.013*
CCOC(=O)c1c(C)oc2c1c(C=NCCO)c(O)c1ccccc12	.	2	4	-0.84	.	.	.	.	.	.	.
C=CCN(CC=C)C(=S)NC(=O)/C=C/c1ccc(OC)cc1	-1	2	5	74*	-36	0.01*	0.14*	0.096*	0.11*	0.11*	0.087*
CCC1(C(=O)c2ccc(Cl)cc2)C2c3ccccc3OC(=O)C21C(=O)Nc1ccccc1 (stereo not drawn)	5	3	-12	0.63	-37	.	.	.	.	.	.
O=C(/C=N/NC(=O)c1ccc(Cl)cc1Cl)c1ccccc1	.	.	.	91*	.	0.0062	0.1*	0.062*	0.048*	0.076*	0.039*
Oc1c(Br)cc(Cl)cc1C=Nc1ccc(N2CCOCC2)cc1	.	0	11	-2.8	.	.	.	.	.	.	.
O=C(/C=C/c1ccc(Cl)cc1)c1cccnc1	-6	1	10	-0.1	-19	.	.	.	.	.	.
O=C(Nc1ccc2c(c1)C(=O)NC2=O)c1ccc(S(=O)(=O)N2CCCC2)cc1	.	8	3	-0.2	.	.	.	.	.	.	.
[O-][n+]1cccc2c(Br)cc(Br)c(O)c21	.	1	-10	29*	.	0.0071	0.073*	0.047*	0.047*	0.064*	0.034*
Cc1cccc(C(=O)NCc2nnc(SCC(=O)NC(C)c3ccccc3)n2C)c1 (stereo not drawn)	-6	-1	-11	-0.057	1	.	.	.	.	.	.
CN1/C(=C\C(=S)NC(=O)c2cccc(Br)c2)C(C)(C)c2ccccc21	-3	8.9*	65*	4.6*	22	0.01	0.014*	0.035	?	?	0.012
C=CCSc1n[nH]c2nc3c(c(=O)n12)C1(CCCC1)Cc1ccccc1-3	-3	2	-6	.	-25	0.0082	?	0.034	?	0.019	0.01
C=CCN1CC(C(=O)N2CCC(Cc3ccc(Cl)cc3)(C(=O)OCC)CC2)CC1=O (stereo not drawn)	.	.	.	-0.29	.	.	.	.	.	.	.
CC1(C)COC2(OC1)C(=O)Nc1ccccc12	.	1	-11	0.25	.	.	.	.	.	.	.
Nc1cc(-c2ccc(Br)cc2)[nH]n1	-6	1	12	1.5	-33	.	.	.	.	.	.
O=C(CN1C(=O)CSc2ccccc21)N1CCc2ccccc21	5	0	8	-4.9*	-19	0.007	0.0055	0.032	0.0084	0.014*	0.011
N#Cc1c(-c2c(Cl)cccc2Cl)noc1/C=C/Nc1ccc(C(=O)O)cc1	.	8.6*	-5	-5.8*	.	0.0066	0.0045	0.025*	?	0.013*	0.0097
CC(C)(C)c1ccc(COc2ccsc2C(=O)O)cc1	.	2	4	-2.8*	.	0.01	0.0072	0.029	0.0075	0.019	?
SMILES	Yeast life ext	RAM inhibit	WT yeast gro inh	Cl transport mod	BB579 growth dn	KCC2 sec1	KCC2 bumet counter	KCC2 sec2	HEK293 Tl flux	KCC2 ouabain	HEK293 Tl flux2
O=C(CSc1nnc(-c2ccccc2)n1Cc1ccco1)Nc1ccc2c(c1)OCCO2	-23	6	21	.	-25	.	.	.	.	.	.
O=C(OCc1ccccn1)c1ccc(COc2ccccc2Cl)o1	-16	1	18	-5.9*	-73	0.0058	0.0047	0.025*	0.0069	0.013*	0.0089
CC(Oc1ccc(-c2nccc(-c3ccccn3)n2)cc1)C(=O)NN (stereo not drawn)	-23	2	7	.	0	.	.	.	.	.	.
Cc1cc(C)nc(N2CCCC(C(=O)NC(C)CCc3ccco3)C2)n1 (stereo not drawn)	4	1	34	.	-11	0.0075	0.005	0.033	0.0066	0.018	0.01
C=CCNC(=S)Nc1nc2c(cc1C(=O)OCC)COC(C)(C)C2	.	.	.	8.5*	.	0.0066	0.022*	0.035	0.02*	0.029*	0.021*
O=C(COc1cccc(Br)c1)N/N=C/C(=O)c1ccccc1	.	0	8	5.9*	.	0.0055	0.014*	0.032	0.012*	?	0.015*
O=C(NC(=S)Nc1ccc2c(c1)OCCO2)c1ccccc1F	.	1	22	25*	.	0.0074	0.039*	0.042*	0.021*	0.038*	0.026*
O=C(Nc1cc(S(=O)(=O)N2CCCCC2)ccc1Cl)c1ccccc1NS(=O)(=O)c1ccc(F)cc1	7	6	72*	-4.8*	-31	0.0083	0.0065	?	0.0056	?	0.0091
CCC(CC)NCc1ccc2c(c1)c1ccccc1n2CC	.	2	48	1.3	.	.	.	.	.	.	.
Cn1c(CSCc2ccccc2)nnc1SCC(=O)Nc1nccs1	.	5	1	6.2*	-8	0.0058	0.004	0.028	0.0067	0.017	0.0093
